Experimental data from PMC3992716 (European journal of pharmacology, 2013).

Experiments:
α4(2)β2(2)α5 [1] = biological target: T1, α4(2)β2(2)α5 (Homo sapiens, UniProt P17787+P30532+P43681); assay type: cell-based
Summary of the method: (§1)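 Xenopus oocytes defolliculated with collagenase, clamped at −60 mV and perfused with Ringer's containing 1 μM atropine. Rising test compound concentrations were co-applied with control ACh (100 μM for α4(2)β2(2)α5, 30 μM for α4β2α6β2β3), alternating with ACh alone; fresh cells were used if ACh controls fell below 75%. Peak currents were normalised to the preceding ACh control.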

α4β2α6β2β3 [2] = biological target: T2, α4β2α6β2β3 (Homo sapiens, UniProt P17787+P43681+Q05901+Q15825); assay type: cell-based
T2 sequence (P43681 27-627): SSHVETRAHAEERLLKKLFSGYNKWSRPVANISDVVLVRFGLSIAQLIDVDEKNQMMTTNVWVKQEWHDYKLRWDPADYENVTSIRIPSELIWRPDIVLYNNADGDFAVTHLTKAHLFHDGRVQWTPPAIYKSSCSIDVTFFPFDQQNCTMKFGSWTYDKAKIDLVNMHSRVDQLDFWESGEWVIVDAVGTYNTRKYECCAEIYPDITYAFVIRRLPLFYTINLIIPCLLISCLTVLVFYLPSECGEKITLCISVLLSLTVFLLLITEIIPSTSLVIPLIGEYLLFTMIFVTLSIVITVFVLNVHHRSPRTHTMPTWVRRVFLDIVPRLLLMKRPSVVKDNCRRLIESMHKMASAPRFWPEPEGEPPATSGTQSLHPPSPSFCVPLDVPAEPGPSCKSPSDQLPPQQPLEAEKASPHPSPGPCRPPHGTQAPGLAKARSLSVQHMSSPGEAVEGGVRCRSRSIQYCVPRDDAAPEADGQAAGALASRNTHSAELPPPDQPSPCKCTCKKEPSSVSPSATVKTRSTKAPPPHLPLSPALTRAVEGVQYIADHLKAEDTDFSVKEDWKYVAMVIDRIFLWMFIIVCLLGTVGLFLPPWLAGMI
T2 sequence (P17787 26-502): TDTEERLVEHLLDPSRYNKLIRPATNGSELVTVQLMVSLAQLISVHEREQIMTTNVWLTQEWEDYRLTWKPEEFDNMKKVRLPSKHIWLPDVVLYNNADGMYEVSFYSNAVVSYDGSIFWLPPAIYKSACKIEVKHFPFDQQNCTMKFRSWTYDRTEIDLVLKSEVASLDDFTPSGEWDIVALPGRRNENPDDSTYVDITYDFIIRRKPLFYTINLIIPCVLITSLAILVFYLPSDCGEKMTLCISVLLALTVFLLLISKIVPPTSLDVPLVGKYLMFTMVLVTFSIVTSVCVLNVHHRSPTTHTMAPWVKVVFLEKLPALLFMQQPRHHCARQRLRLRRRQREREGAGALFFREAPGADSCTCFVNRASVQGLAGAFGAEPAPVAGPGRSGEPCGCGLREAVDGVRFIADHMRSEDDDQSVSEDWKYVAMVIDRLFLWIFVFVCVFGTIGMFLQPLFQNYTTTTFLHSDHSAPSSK
T2 sequence (Q15825 26-494): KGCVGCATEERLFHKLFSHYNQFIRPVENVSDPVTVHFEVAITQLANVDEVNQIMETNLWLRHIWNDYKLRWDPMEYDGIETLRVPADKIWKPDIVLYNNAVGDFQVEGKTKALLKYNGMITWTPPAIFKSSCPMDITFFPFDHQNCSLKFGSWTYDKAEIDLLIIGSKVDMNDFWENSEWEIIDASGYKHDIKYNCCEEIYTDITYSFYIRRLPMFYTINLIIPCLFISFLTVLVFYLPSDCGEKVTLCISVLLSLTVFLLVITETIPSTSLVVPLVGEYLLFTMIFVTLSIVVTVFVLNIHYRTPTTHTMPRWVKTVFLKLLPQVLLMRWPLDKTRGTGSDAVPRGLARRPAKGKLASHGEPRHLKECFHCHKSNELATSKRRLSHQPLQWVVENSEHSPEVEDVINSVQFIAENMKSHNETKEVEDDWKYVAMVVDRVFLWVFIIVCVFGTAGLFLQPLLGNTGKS
T2 sequence (Q05901 22-458): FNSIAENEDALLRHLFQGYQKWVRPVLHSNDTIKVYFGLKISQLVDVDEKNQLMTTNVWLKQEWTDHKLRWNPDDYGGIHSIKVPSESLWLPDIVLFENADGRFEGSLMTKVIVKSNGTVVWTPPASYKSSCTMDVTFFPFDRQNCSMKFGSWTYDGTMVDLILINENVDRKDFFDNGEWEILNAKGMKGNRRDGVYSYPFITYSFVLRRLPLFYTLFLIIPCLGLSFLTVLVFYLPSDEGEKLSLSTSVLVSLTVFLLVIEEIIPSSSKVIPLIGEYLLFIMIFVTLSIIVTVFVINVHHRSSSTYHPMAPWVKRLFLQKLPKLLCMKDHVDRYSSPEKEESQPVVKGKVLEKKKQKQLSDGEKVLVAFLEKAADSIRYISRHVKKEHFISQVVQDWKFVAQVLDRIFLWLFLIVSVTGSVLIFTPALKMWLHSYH
Summary of the method: as §1

α4(2)β2(2)α5 [3] = biological target: T1, α4(2)β2(2)α5; experiment: cell-based
α4β2α6β2β3 [4] = biological target: T2, α4β2α6β2β3; experiment: cell-based
α2(2)β2(2)α5 = α2(2)β2(2)α5 (Homo sapiens, UniProt P17787+P30532+Q15822); experiment: two-electrode voltage clamp, Xenopus oocytes, agonist-evoked response; assay type: cell-based
Chain of α2(2)β2(2)α5 (Q15822 27-529): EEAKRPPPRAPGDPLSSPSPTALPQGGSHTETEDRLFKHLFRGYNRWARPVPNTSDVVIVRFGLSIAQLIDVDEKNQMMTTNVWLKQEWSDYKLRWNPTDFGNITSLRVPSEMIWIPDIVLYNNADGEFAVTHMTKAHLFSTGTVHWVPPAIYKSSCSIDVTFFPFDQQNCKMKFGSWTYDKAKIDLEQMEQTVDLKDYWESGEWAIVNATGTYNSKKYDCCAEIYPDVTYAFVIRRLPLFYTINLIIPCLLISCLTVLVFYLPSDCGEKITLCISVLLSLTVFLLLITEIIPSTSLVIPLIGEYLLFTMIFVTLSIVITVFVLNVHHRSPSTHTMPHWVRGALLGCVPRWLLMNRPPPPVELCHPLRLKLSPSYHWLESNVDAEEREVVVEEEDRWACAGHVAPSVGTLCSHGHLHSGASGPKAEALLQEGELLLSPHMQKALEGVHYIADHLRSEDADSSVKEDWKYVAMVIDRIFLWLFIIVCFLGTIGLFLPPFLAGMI
Chain of α2(2)β2(2)α5 (P17787 26-502): as the sequence (P17787 26-502) above
Chain of α2(2)β2(2)α5 (P30532 23-468): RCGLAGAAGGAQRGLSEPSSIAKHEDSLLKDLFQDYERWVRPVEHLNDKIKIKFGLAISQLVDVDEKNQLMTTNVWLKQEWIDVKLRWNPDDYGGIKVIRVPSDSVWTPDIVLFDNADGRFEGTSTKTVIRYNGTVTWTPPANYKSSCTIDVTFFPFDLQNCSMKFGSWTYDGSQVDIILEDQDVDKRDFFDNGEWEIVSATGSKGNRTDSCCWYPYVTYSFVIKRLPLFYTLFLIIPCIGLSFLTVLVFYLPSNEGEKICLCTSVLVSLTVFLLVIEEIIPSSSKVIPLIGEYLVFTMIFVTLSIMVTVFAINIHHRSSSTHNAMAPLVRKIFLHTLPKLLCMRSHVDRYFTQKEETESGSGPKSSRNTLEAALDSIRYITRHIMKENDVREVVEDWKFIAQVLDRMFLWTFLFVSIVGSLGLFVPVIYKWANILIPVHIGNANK

T1 sequence (P43681 27-627): as the sequence (P43681 27-627) above
T1 sequence (P17787 26-502): as the sequence (P17787 26-502) above
T1 sequence (P30532 23-468): as the sequence (P30532 23-468) above

| Compound | IC50 (α4(2)β2(2)α5 [1]) | IC50 (α4β2α6β2β3 [2]) | EC50 (α4(2)β2(2)α5 [3]) | EC50 (α4β2α6β2β3 [4]) | EC50 (α2(2)β2(2)α5) |
| --- | --- | --- | --- | --- | --- |
| CNC1(C)C2CCC(C2)C1(C)C (stereo not drawn) [R(-)Mecamylamine, N-2,3,3-tetramethylbicyclo[2.2.1]heptan-2-amine] | 35 ± 5 µM | 13 ± 5 µM | – | – | – |
| CN[C@@]1(C)[C@@H]2CC[C@@H](C2)C1(C)C [S(+)Mecamylamine, N-2,3,3-tetramethylbicyclo[2.2.1]heptan-2-amine] | 12 ± 1 µM | 14 ± 7 µM | – | – | – |
| CCOc1cncc(/C=C/CCNC)c1 [TC-2559] | – | – | 1600 ± 300 nM | 1700 ± 300 nM | 6.2 ± 1 µM |
| CN1CCC[C@H]1c1cccnc1 [nicotine] | – | – | – | – | 1.6 ± 0.2 µM |
